Measurements from different studies.
Protocols differ between the studies behind these lines. pIC50: −log10 of the molar value.
Read-out: cell growth or viability

| Compound | cell line | test | setting | endpoint | result |
| --- | --- | --- | --- | --- | --- |
| COc1ccc(NS(=O)(=O)c2ccc3cc(C(C)=O)ccc3c2)cc1 | MDCK | neutral red | 48 h | pIC50 | 4.74 |
| Cc1ccc(S(=O)(=O)n2cc(/C=N/NC(=O)c3ccco3)c3ccccc32)cc1 | MCF-10A | MTT | 48 h | pIC50 | < 4.30 |
| CC(C)=CCc1ncc(/C=C2\NC(=O)[C@H](C(C)C)NC2=O)[nH]1 | NCI-H446 | SRB |  | pIC50 | < 4.82 |
| N#Cc1ccc(-c2cc(COc3cc(C(F)(F)F)nc4ccccc34)on2)cc1 | K562 | MTS | 72 h | pIC50 | 4.08 |
| CC(=O)c1ccc2cc(S(=O)(=O)Nc3cccnc3)ccc2c1 | MDCK | neutral red | 48 h | pIC50 | 4.68 |
| Cc1ncsc1-c1ccc(CNC(=O)[C@@H]2C[C@@H](O)CN2C(=O)[C@@H](NC(=O)C2(F)CC2)C(C)(C)C)c(OCCOc2ccc(CN3CCN(c4cc(-c5ccccc5O)nnc4N)CC3)cc2)c1 | VCaP | ATP luminescence | 7 days | pIC50 | 7.61 |
| COc1cccc2c1C(=O)c1c(O)c3c(c(O)c1C2=O)C[C@@](O)(C(=O)CO)C[C@@H]3O[C@H]1C[C@H](N)[C@H](O)[C@H](C)O1 | MDCK | neutral red | 48 h | pIC50 | 4.15 |
| COc1ccc2c(c1)C(=O)C(=O)N2CCn1cnc2c(N)ncnc21 | BALB/3T3 clone A31 | SRB | 72 h | IC50 | 55.3 µg/mL |
| CN1CCC(NC2CCc3[nH]c4c(C(N)=O)ccc(-c5ccccc5Cl)c4c3C2)CC1 (stereo not drawn) | NCI-H446 |  | 96 h | pIC50 | 8.10 |
| O=C1C(=O)N(CCn2ncc3c(=O)[nH]cnc32)c2ccc(Cl)cc21 | BALB/3T3 clone A31 | SRB | 72 h | IC50 | 11.4 µg/mL |
| NC(=O)c1cnc(NCCc2ccc(O)c(Cl)c2)nc1NCc1ccccc1 | JHH7 | CCK-8 | 48 h | pIC50 | 5.89 |
| COc1cccc2c1C(=O)c1c(O)c3c(c(O)c1C2=O)C[C@@](O)(C(=O)CO)C[C@@H]3O[C@H]1C[C@H](N)[C@H](O)[C@H](C)O1 | NCI-H446 | SRB |  | pIC50 | 6.10 |
| CC(=O)c1ccc2cc(S(=O)(=O)Nc3ccc(Br)cc3)ccc2c1 | MDCK | neutral red | 48 h | pIC50 | 4.02 |
| Cc1ccc(S(=O)(=O)n2cc(/C=N/NC(=O)Cc3ccc(F)cc3F)c3ccccc32)cc1 | MCF-10A | MTT | 48 h | pIC50 | < 4.30 |
| Nc1ccn([C@@H]2O[C@H](CO)[C@@H](O)C2(F)F)c(=O)n1 | 4T1 | MTT | 24 h | IC50 | 5.78 µg/mL |
| Cc1ncsc1-c1ccc([C@H](C)NC(=O)[C@@H]2C[C@@H](O)CN2C(=O)[C@@H](NC(=O)CN2CCN(c3cc(-c4ccccc4O)nnc3N)CC2)C(C)(C)C)cc1 | VCaP | ATP luminescence | 7 days | pIC50 | 8.04 |
| CC(C)[C@@H]1NC(=O)[C@H](Cc2c[nH]cn2)NC1=O | NCI-H446 | SRB |  | pIC50 | < 4.82 |
| C/C(=C\C(=O)N[C@H](C(=O)N1CCC[C@H]1C(=O)N(c1ccccc1)c1ccc(I)cc1)C(C)(C)C)c1ccc(OP(=O)(O)O)cc1 | JHH7 | CCK-8 |  | pIC50 | 5.14 |
| Cc1ccc(S(=O)(=O)n2cc(/C=N/NC(=O)c3ccc(Br)cc3)c3ccccc32)cc1 | MCF-10A | MTT | 48 h | pIC50 | < 4.30 |
| CC(=O)c1ccc2cc(S(=O)(=O)Nc3ccccc3C)ccc2c1 | MDCK | neutral red | 48 h | pIC50 | 4.66 |
| CC(=O)O[C@@]12CO[C@@H]1C[C@H](O)[C@@]1(C)C(=O)[C@H](O)C3=C(C)[C@@H](OC(=O)[C@H](O)[C@@H](NC(=O)OC(C)(C)C)c4ccccc4)C[C@@](O)([C@@H](OC(=O)c4ccccc4)[C@H]21)C3(C)C | MCF-10A | MTT | 48 h | pIC50 | < 4.00 |
| Nc1ncnc2c1ncn2CCN1C(=O)C(=O)c2cc(Cl)ccc21 | BALB/3T3 clone A31 | SRB | 72 h | IC50 | 24.4 µg/mL |
| Cc1ccc(S(=O)(=O)n2cc(/C=N/NC(=O)c3ccc([N+](=O)[O-])cc3)c3ccccc32)cc1 | MCF-10A | MTT | 48 h | pIC50 | < 4.30 |
| NC(=S)N/N=C1\C(=O)N(CCn2ncc3c(=O)[nH]cnc32)c2ccc(Cl)cc21 | BALB/3T3 clone A31 | SRB | 72 h | IC50 | 14.3 µg/mL |
| CCOC(=O)c1c(C)nc2ccc(-c3cccc(F)c3)cc2c1O | MCF-10A | MTT | 48 h | pIC50 | ≤ 4.00 |
| Cc1ccc(S(=O)(=O)n2cc(/C=N/NC(=O)c3cccc(Cl)c3)c3ccccc32)cc1 | MCF-10A | MTT | 48 h | pIC50 | < 4.30 |
| FC(F)(F)c1ccc(-c2cc(COc3cc(C(F)(F)F)nc4ccccc34)on2)cc1 | K562 | MTS | 72 h | pIC50 | < 4.00 |
| Cc1ccc(S(=O)(=O)n2cc(/C=N/NC(=O)c3ccccc3Br)c3ccccc32)cc1 | MCF-10A | MTT | 48 h | pIC50 | < 4.30 |
| FC(F)(F)c1cc(OCc2cc(-c3ccc(Cl)cc3Cl)no2)c2ccccc2n1 | K562 | MTS | 72 h | pIC50 | < 4.00 |
| COc1ccc2c(c1)C(=O)C(=O)N2CCn1ncc2c(=O)[nH]cnc21 | BALB/3T3 clone A31 | SRB | 72 h | IC50 | 21.7 µg/mL |
